Measured values gathered from unrelated publications.
Protocols differ between the studies behind these lines.
JAK3: Tyrosine-protein kinase JAK3 (JAK3, Homo sapiens, UniProt P52333)
JAK3 JH1: Tyrosine-protein kinase JAK3, JH1 (JAK3, Homo sapiens, UniProt P52333)

The inhibition of `CS(=O)(=O)Nc1cccc(-c2csc(NC(=O)CSc3nc4nccnc4c(=O)n3CCc3ccccc3)n2)c1` is reported as 1% (JAK3; enzyme activity, inhibitor; 10 µM).
The inhibition of `CCCS(=O)(=O)Nc1ccc(F)c(C(=O)c2c[nH]c3ncc(-c4ccc(Cl)cc4)cc23)c1F` is reported as less than 10% (JAK3; enzyme activity, inhibitor; 1 µM).
The inhibition of `CN1CC(Oc2cnc(C#N)cc2-c2ccn3nc(NC(=O)C4CC4)cc3c2)C1` is reported as 15% (JAK3; enzyme activity, inhibitor; 1 µM).
For `O=C(O)c1cc(-c2ccc(C3CCNCC3)cc2)c2ccc(-c3ccc(C(F)(F)F)cc3)cc2c1`, the remaining binding was 100% (JAK3 JH1; cell-free assay, competition with immobilised ligand; 1 µM).
The remaining activity of `COc1cc(Cl)c(C(=O)N[C@@H](CN[C@H]2CC[C@@H](N)CC2)Cc2ccc(C#N)cc2)cc1-c1ccc(CN[C@H](C)c2ccc(C)cc2)o1` is reported as 101% (JAK3; enzyme activity, inhibitor; 1 µM).
`Oc1ccc(-c2nc(-c3ccncc3)c(-c3ccc(F)cc3)[nH]2)cc1` has a remaining signal of 95.8% (JAK3; cell-free assay; 0.5 µM).
With `Cc1ccc(Nc2nccc(N(C)c3ccc4c(C)n(C)nc4c3)n2)cc1S(N)(=O)=O` the inhibition was 11% (JAK3; enzyme activity, inhibitor; 0.3 µM).
For `CSc1nc(C)c(-c2ccnc(Nc3ccc(N4CCOCC4)cc3)c2)[nH]1`, the inhibition was 65.5% (JAK3; enzyme activity, inhibitor; 10 µM).
The remaining binding of `NS(=O)(=O)c1cc(NC(=O)Cc2ccccc2)ccc1Oc1cccc(Cl)c1` is reported as 96% (JAK3 JH1; cell-free assay, competition with immobilised ligand; 1 µM).
`CC(C)(C)c1nc2c(s1)c1nc(N)ncc1c1ccc(NS(=O)(=O)c3c(F)cccc3F)c(F)c12` has a remaining activity of 100% (JAK3; enzyme activity, inhibitor, radiometric; 1 µM).
For `O=C1NC(=O)c2cc(Nc3ccc(F)cc3)c(Nc3ccc(F)cc3)cc21`, the remaining signal was 93.9% (JAK3; cell-free assay; 0.5 µM).
With `CC1=C(C#N)[C@@H](c2ccc3[nH]nc(C)c3c2)C(C#N)=C(c2ccc(Cl)cc2)N1` the remaining binding was 100% (JAK3 JH1; cell-free assay, competition with immobilised ligand; 1 µM).
`Cc1cc(NC(=O)c2cccc3cc(-c4cccc5[nH]nc(N)c45)ccc23)ccc1F` gave an activity vs control of 94% (JAK3; enzyme activity, inhibitor; 0.1 µM).
The remaining binding of `CN(C)CC#Cc1ccc(OCCCc2sc(N3CCc4cccc(C(=O)Nc5nc6ccccc6s5)c4C3)nc2C(=O)O)c(F)c1` is reported as 58% (JAK3 JH1; cell-free assay, competition with immobilised ligand; 1 µM).
The remaining activity of `O=C(Nc1cnn(-c2csc(C(=O)NC3COC3)c2)c1)Nc1c(F)cccc1Cl` is reported as 98.7% (JAK3; enzyme activity, inhibitor; 5 µM).
The remaining binding of `CNCc1ccccc1-c1csc([C@H](C)Nc2nc(C)nc3cc(OC)c(OC)cc23)c1` is reported as 99% (JAK3 JH1; cell-free assay, competition with immobilised ligand; 1 µM).
The remaining activity of `CC(C)(O)[C@H]1CC[C@H](Nc2ccc3ncc(-c4cccc(C(F)(F)F)c4)n3n2)CC1` is reported as 84.8% (JAK3; enzyme activity, inhibitor; 1 µM).
The remaining signal of `C[C@H]1CCN(c2nccc(-c3cnn4ncccc34)n2)C1` is reported as 84% (JAK3 JH1; cell-free assay; 1 µM).
With `Cn1nc(C(=O)NCc2ccc(C(=O)O)cc2)cc1-c1ccc2[nH]ccc2c1` the remaining binding was 65% (JAK3 JH1; cell-free assay, competition with immobilised ligand; 0.1 µM).
`CCOc1cc(-c2nncn2C)ccc1Nc1ncc2cc(C)nc(NCC(C)(C)C)c2n1` gave an inhibition of less than 15% (JAK3; enzyme activity, inhibitor, FRET; 1 µM).
The inhibition of `COc1cc2ncnc(Nc3ccc(Oc4ccccc4)c(C)c3C)c2cc1OC` is reported as 5% (JAK3; enzyme activity, inhibitor; 1 µM).
The inhibition of `CCN(CC)CCNC(=O)c1c(C)[nH]c(/C=C2\C(=O)Nc3ccc(F)cc32)c1C` is reported as 69% (JAK3; enzyme activity, inhibitor; 10 µM).
`COc1ccc2c(c1)O[C@H](c1ccc(OC)c(OC)c1)C[C@@H]2NC(=O)C1(c2ccc3c(c2)OC(F)(F)O3)CC1` has a remaining binding of 100% (JAK3 JH1; cell-free assay, competition with immobilised ligand; 1 µM).
With `N[C@H]1CCN(c2nccc(-c3cnn4ncccc34)n2)C1` the remaining signal was 86% (JAK3 JH1; cell-free assay; 1 µM).
With `Cc1sc(C(=O)NC2COC2)cc1-n1cc(NC(=O)Nc2c(F)cccc2Cl)cn1` the remaining activity was 96.7% (JAK3; enzyme activity, inhibitor; 10 µM).
With `CN(c1nccc(-c2cnn3ncccc23)n1)C1CC1` the remaining signal was 100% (JAK3 JH1; cell-free assay; 1 µM).
`CCS(=O)(=O)c1cc2cc(C[C@](O)(CC(C)(C)c3ccc(F)cc3C(N)=O)C(F)(F)F)[nH]c2cn1` gave a remaining binding of 72% (JAK3 JH1; cell-free assay, competition with immobilised ligand; 1 µM).
With `COc1cc2ncnc(Nc3ccc(F)c(Cl)c3)c2cc1OCCCN1CCOCC1` the remaining signal was 96.6% (JAK3; cell-free assay; 0.5 µM).
